# Test results as given in PMC3334839 (The Journal of Neuroscience, 2012).
# Assays:
# [1] = biological target: T1, S307A mutant rat α3 GlyR (Rattus norvegicus, UniProt P24524, S329A); test: Whole-cell patch-clamp of IGly in HEK-293 cells expressing S307A mutant α3 GlyRs; type: cell-based; conditions: 10 μM AEA, 5 min sustained, EC2 Gly (100 μM)
# T1 sequence (P24524 34-464 S329A): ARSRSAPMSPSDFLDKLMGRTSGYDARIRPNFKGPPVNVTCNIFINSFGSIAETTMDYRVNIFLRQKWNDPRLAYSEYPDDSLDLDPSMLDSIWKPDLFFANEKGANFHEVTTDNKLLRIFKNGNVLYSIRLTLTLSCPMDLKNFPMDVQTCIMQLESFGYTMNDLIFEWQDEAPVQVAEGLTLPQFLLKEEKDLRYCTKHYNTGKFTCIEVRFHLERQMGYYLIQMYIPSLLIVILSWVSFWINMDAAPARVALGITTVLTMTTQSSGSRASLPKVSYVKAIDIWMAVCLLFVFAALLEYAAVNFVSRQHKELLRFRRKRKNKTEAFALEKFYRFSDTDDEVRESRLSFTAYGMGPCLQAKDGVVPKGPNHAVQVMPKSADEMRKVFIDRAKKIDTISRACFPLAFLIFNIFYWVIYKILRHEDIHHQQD
# [2] = biological target: T2, A303S mutant rat α2 GlyR (Rattus norvegicus, UniProt P22771, A330S); test: Whole-cell patch-clamp of IGly in HEK-293 cells expressing A303S mutant α2 GlyRs; type: cell-based; conditions: 10 μM AEA, 5 min sustained, EC2 Gly (20 μM)
# T2 sequence (P22771 28-452 A330S): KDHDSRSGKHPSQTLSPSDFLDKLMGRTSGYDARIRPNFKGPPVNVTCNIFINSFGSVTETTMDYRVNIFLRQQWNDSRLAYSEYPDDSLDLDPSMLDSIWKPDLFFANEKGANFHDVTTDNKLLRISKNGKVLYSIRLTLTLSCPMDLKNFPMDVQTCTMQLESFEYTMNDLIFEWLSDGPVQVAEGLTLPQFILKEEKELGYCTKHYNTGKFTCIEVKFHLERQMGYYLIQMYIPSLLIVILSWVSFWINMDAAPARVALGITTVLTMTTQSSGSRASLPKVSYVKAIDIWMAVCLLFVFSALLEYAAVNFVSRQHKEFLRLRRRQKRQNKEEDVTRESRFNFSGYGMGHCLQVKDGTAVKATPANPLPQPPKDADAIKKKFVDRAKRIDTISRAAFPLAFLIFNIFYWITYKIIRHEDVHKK
# [3] = biological target: T3, S296A mutant human 5-HT3A receptor (Homo sapiens, UniProt P46098, S319A); type: cell-based; conditions: 0.1 μM AEA, vs wild-type
# T3 sequence (P46098 24-478 S319A): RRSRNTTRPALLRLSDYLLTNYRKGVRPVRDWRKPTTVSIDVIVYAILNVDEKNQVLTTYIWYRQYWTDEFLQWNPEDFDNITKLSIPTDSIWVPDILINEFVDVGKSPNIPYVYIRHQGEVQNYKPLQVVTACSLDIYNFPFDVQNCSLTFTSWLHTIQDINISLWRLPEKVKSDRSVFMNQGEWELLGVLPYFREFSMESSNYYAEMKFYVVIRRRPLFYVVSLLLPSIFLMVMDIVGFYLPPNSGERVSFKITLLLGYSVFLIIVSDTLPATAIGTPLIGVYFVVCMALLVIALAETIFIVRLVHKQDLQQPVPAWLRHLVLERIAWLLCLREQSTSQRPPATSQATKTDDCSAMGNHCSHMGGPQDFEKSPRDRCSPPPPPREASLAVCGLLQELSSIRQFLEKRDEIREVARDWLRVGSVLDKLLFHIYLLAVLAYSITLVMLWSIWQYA
# Procedure, shortened: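 Human 5-HT3A receptors (wild-type or point mutant made by site-directed mutagenesis) transfected into HEK-293 cells. Cells recorded 2 d later, trypsin/EDTA-treated 2 h before, lifted, superfused with HEPES-buffered saline (pH 7.4). Whole-cell, CsCl pipette, −60 mV, 20–22°C. 5-HT 30 μM pulses before, during and after continuous 5 min test compound (0.1 μM) incubation; 5–7 cells, mean ± SE.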
# [4] = biological target: CB2 receptors; conditions: read-out: binding affinity (Ki) for CB2 receptors; ref Pertwee, 2000; cited from earlier work
# [5] = biological target: T4, S296A mutant human α1 GlyR (Homo sapiens, UniProt P23415, S324A); test: cell-based; type: cell-based; conditions: S296A α1
# T4 sequence (P23415 29-457 S324A): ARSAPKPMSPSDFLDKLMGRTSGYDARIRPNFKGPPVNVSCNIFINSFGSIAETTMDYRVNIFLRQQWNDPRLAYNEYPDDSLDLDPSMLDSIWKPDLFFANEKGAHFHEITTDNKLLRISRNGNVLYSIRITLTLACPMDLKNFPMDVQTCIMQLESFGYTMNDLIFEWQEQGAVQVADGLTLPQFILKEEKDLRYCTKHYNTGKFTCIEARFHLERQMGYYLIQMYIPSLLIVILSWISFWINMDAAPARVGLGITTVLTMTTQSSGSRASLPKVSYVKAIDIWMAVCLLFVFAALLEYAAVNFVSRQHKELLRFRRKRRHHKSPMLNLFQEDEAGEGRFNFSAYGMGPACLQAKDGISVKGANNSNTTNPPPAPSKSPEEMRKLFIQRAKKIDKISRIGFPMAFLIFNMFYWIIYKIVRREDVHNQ
smiles,measurement,setting,value
"CCCCC/C=C\C/C=C\C/C=C\C/C=C\CCCC(=O)NCCO [AEA, anandamide]",AEA-induced potentiation of IGly,[1],249 ± 48%
same,AEA-induced potentiation of IGly,[2],580 ± 110%
same,effect of S296A mutation on AEA-induced inhibition of 5-HT-activated current,[3],did not significantly alter
same,Ki,[4],279 to 1940 nM
same,"AEA-induced potentiation of IGly, simultaneous application",[5]; 10 μM AEA simultaneously applied only with Gly,99 ± 20%
same,AEA-induced potentiation of IGly,"[5]; 10 μM AEA, 5 min sustained, EC2 Gly (10 μM)",131 ± 41%
